Here are results for 7 molecules from ChEMBL document CHEMBL4406884, “An anthrone-based Kv7.2/7.3 channel blocker with improved properties for the investigation of psychiatric and neurodegenerative disorders” (Bioorg Med Chem Lett, 2019).

The target of data set [1] is T1, CYP3A4 (Homo sapiens, UniProt P08684). Description: Inhibition of CYP3A4 (unknown origin) at 50 uM using DBOMF as substrate measured for each min for 6 mins by fluorescence based assay relative to control. The settings on record: probe DBOMF. In kind it is ADME.
T1 sequence (P08684 whole entry): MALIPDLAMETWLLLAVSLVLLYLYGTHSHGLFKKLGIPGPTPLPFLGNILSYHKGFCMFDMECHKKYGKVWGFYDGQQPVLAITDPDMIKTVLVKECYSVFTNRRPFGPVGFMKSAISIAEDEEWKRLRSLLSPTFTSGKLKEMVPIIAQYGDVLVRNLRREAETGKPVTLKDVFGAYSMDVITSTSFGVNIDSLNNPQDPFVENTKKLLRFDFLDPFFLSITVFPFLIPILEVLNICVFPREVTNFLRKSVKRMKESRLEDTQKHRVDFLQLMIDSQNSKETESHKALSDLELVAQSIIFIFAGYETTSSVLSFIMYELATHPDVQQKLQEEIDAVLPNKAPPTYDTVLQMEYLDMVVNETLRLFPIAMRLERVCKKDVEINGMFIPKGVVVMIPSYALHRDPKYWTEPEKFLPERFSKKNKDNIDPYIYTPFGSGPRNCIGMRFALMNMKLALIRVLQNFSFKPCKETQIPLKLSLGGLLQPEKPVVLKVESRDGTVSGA
The target in data set [2] is Potassium voltage-gated channel subfamily KQT member 2 (Homo sapiens, UniProt O43526). Description: Inhibition of Kv7.2 in human HEK293 cells incubated for 1 hr by thallium flux assay. The class given is cell-based. In short, it runs like this:
(§1)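 HEK-293 cells stably expressing KCNQ2 or hERG were plated overnight, then loaded with Thallos AM dye for 1 h at 22 °C. Compounds (10-point, 3-fold dilutions) were added for 5 min, then Tl₂SO₄/K-gluconate stimulus, read at 1 Hz. F/F0 was vehicle-subtracted and initial slopes fit to a four-parameter logistic. Triplicate wells; mean of three independent experiments.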

Data set [3] has as its target Voltage-gated potassium channel, KQT; KCNQ2(Kv7.2)/KCNQ3(Kv7.3) (Homo sapiens) (UniProt O43526+O43525). Description: Inhibition of Kv7.2/7.3 in human tsA201 cells assessed as effect on channel currents at -60 mV holding potential at 1.5 uM by whole cell patch clamp assay relative to control. In kind it is cell-based.
Data set [4] addresses Voltage-gated inwardly rectifying potassium channel KCNH2 (Homo sapiens, UniProt Q12809). Briefly: Inhibition of ERG in human HEK293 cells incubated for 1 hr by thallium flux assay. In kind it is cell-based. The procedure, abridged:
as §1

A short description of data set [5]: Kinetic solubility in […] % DMSO/water at 3.2 uM to 100 uM incubated for 18 hrs by spectrometry. The class given is physicochemical. The settings on record: for solubility kinetic at 18 h: […] DMSO/water, read-out: Kinetic_solubility.
Another data set has as its system HepG2. Description: Cytotoxicity against human HepG2 cells assessed as reduction in cell viability incubated for 18 hrs by celltiter-glo assay. Particulars: hepg2, 18 h; call rule not given here.
The target in data set [6] is T2, Alpha-1A adrenergic receptor (Homo sapiens, UniProt P35348).
T2 sequence (P35348 whole entry): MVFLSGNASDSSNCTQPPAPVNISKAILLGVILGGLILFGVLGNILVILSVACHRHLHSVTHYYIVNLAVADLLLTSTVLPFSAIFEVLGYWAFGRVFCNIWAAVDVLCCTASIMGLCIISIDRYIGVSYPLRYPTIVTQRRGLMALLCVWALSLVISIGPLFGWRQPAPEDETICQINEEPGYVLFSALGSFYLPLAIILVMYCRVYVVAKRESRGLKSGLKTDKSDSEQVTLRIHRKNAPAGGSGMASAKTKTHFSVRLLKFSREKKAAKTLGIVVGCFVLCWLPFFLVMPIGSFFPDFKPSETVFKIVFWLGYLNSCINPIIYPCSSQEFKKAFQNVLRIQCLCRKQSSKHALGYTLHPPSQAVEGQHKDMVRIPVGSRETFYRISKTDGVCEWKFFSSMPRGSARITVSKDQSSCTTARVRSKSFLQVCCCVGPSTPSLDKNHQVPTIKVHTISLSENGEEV
Briefly: Inhibition of alpha1A adrenergic receptor (unknown origin).

Data set [7] in a line: Stability in 1:1 MeCN:0.2N aq. HCl assessed as percent remaining at 0.3 mM and 60 degC incubated for 24 hrs by LC/MS analysis. The settings on record: for remaining at 24 h, 300 µM: 1:1 MeCN:0.2N aq. HCl, read-out: Stability. In kind it is physicochemical. The procedure, abridged:
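Compound in 1:1 CH3CN/0.2 N aqueous HCl with furan-2-carboxylic acid (1 eq) as internal standard, heated at 60 °C. Analysed by LC-MS at set time points. Degradation from UV peak area at 254 nm relative to the internal standard.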

The target in data set [8] is Adrenergic receptor alpha-1 (Homo sapiens) (UniProt P35348+P25100+P35368). Briefly: Binding affinity to alpha1 adrenergic receptor (unknown origin) at 10 uM relative to control. The class given is protein assay.
Sequence of Adrenergic receptor alpha-1 (Homo sapiens) (P25100 whole entry, looked up, one chain of several): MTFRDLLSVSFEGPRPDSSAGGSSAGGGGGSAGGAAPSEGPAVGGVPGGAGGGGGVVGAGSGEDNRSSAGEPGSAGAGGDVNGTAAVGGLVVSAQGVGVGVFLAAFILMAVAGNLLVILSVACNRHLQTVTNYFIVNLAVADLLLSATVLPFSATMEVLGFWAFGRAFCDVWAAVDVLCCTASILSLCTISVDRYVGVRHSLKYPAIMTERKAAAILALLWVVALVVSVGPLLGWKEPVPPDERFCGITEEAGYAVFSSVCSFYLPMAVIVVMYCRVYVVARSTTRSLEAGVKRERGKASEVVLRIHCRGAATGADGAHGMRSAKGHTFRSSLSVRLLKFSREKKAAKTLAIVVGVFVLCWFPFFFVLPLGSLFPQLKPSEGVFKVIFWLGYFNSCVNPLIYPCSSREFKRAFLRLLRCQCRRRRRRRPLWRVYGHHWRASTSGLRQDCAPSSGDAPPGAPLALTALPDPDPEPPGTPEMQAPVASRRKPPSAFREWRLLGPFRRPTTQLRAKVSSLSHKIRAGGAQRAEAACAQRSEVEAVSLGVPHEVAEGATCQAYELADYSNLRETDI
Sequence of Adrenergic receptor alpha-1 (Homo sapiens) (P35368 whole entry, looked up, one chain of several): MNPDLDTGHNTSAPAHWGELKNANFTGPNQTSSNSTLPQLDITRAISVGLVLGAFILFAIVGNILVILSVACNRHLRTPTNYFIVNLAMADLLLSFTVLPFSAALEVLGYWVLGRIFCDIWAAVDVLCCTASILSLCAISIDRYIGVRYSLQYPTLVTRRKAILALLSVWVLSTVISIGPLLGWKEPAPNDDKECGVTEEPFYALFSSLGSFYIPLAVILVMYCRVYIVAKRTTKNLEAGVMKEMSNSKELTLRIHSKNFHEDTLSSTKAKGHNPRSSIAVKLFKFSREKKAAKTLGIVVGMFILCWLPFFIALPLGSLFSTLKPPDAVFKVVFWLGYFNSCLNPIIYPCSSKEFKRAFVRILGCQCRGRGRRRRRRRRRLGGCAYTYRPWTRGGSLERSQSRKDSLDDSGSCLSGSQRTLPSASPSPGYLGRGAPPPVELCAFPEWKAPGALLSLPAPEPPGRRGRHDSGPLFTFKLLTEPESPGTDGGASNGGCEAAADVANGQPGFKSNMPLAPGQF
Another data set relates to HEK293. Description: Cytotoxicity against human HEK293 cells assessed as reduction in cell viability incubated for 18 hrs by celltiter-glo assay. The settings on record: hek293, 18 h. On the technique in general: In ATP-based viability assays light output follows the ATP content of the culture.
In data set [9] the target is T3, Alpha-1A adrenergic receptor (Homo sapiens) (UniProt P35348).
T3 sequence (whole entry): T2 sequence (P35348 whole entry)
Description: Binding affinity to alpha1A adrenergic receptor (unknown origin) at 10 uM relative to control.

For data set [10], the target named is T1, CYP3A4. Briefly: Inhibition of CYP3A4 (unknown origin) at 10 uM using DBOMF as substrate measured for each min for 6 mins by fluorescence based assay relative to control. Particulars: probe DBOMF. The class given is ADME. The procedure, abridged: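 Vivid CYP3A4 Green assay in PBS pH 7.2 with NADP+ regeneration system. Final levels: 5 nM CYP3A4, 2 μM DBOMF substrate, 100 μM NADP+, 10 μM compound. Fluorescence (ex 490/em 520 nm) read every minute for 6 min, four wells per compound.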

Data set [11] in a line: Metabolic stability in human liver microsomes assessed as percent remaining […] incubated for 1 hr by LC/MS analysis. In kind it is ADME, Microsome. The procedure, abridged: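 Compound at 10 μM final (from 1 mM DMSO stock) pre-incubated 5 min at 37 °C with NADPH regenerating system in phosphate buffer pH 7.4. Started with human liver microsomes (0.5 mg/mL protein). After 1 h, triplicate aliquots quenched in cold acetonitrile with internal standard. Percent remaining by LC-MS/MS peak-area ratio to internal standard.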
A general note: Liver microsomes are a subcellular fraction often used to study metabolism.

For data set [12], the target named is T4, D(3) dopamine receptor (Homo sapiens, UniProt P35462). Briefly: Inhibition of D3 receptor (unknown origin).
T4 sequence (P35462 whole entry): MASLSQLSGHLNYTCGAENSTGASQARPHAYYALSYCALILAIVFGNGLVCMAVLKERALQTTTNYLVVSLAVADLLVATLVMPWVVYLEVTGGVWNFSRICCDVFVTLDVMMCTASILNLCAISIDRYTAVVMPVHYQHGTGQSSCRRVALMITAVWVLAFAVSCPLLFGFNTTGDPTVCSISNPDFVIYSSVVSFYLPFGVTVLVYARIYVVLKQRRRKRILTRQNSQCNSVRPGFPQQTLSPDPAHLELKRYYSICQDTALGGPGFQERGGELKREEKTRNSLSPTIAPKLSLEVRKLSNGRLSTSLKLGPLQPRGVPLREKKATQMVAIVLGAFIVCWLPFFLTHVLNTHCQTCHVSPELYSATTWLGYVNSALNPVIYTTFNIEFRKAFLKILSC
The target of data set [13] is T4, D(3) dopamine receptor. Briefly: Binding affinity to D3 receptor (unknown origin) at 10 uM relative to control.

≈ marks a conversion by molar mass, not a printed value.

Sequence of Potassium voltage-gated channel subfamily KQT member 2 (O43526 whole entry): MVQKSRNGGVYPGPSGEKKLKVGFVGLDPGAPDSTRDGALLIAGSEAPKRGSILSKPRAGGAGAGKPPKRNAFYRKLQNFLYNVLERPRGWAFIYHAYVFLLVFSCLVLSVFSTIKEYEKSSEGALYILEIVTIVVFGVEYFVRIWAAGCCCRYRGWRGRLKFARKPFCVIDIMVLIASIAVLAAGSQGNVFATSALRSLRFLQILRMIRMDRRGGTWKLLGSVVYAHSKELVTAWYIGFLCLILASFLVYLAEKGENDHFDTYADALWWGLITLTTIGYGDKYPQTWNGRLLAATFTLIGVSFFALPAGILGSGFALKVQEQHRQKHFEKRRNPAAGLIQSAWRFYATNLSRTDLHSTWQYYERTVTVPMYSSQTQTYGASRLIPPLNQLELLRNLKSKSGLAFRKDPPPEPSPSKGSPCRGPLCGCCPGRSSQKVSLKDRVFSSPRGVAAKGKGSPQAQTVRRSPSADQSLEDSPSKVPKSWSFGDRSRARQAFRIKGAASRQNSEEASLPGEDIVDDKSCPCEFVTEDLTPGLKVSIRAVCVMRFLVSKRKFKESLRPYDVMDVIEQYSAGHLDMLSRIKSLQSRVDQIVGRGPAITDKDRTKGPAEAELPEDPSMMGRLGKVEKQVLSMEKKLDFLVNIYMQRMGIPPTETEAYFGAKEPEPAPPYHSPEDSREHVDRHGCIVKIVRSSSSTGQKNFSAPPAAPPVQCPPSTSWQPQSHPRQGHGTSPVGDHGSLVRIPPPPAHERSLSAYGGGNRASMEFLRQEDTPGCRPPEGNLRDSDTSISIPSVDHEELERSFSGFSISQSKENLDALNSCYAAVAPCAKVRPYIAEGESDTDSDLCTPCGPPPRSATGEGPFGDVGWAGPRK
Sequence of Voltage-gated inwardly rectifying potassium channel KCNH2 (Q12809 whole entry): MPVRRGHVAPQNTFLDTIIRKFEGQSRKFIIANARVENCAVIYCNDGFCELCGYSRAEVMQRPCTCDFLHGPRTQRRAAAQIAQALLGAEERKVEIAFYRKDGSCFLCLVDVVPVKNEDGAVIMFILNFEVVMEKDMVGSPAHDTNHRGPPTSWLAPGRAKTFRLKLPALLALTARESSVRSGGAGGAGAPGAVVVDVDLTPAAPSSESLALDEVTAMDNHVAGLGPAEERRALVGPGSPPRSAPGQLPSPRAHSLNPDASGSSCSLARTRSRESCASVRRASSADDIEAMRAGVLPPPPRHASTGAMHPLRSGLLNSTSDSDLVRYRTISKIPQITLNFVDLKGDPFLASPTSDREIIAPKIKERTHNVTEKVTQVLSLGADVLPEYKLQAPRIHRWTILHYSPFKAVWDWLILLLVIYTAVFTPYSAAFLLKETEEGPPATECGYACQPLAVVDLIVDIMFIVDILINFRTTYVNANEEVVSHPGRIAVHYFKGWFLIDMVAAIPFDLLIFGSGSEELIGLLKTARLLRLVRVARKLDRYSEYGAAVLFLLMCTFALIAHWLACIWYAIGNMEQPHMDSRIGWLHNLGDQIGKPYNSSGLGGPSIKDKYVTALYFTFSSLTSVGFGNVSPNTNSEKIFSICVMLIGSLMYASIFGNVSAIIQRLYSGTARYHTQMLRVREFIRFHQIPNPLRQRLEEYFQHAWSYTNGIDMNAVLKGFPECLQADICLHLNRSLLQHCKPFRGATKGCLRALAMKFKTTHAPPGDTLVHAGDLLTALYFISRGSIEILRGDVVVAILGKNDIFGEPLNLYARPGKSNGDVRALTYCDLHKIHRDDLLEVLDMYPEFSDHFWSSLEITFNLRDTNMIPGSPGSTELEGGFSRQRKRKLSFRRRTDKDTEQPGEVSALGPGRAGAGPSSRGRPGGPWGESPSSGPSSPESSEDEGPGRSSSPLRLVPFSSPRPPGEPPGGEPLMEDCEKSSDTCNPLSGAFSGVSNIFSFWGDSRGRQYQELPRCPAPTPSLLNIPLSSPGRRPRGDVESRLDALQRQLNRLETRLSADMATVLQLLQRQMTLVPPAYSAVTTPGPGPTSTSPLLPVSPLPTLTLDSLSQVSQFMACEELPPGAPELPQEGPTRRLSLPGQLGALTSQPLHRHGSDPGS

For the molecule `Cc1cc(CC2(Cc3ccnc(C)c3)c3ccccc3C(=O)c3ccccc32)ccn1`, the inhibition at 0.1 h, 50 µM at CYP3A4 [1] is 92%. Besides, the IC50 in data set [2] was 0.54 µM; in [4], “Not Active”. For the same molecule, in data set [3], the inhibition was 33%.

As to `O=C1c2ccccc2C(Cc2ccncc2)(Cc2ccncc2)c2ccccc21`, the solubility kinetic at 18 h in [5] turned out to be 27 µM (≈ 10.2 µg/mL). In data set [2], this molecule returned a half-maximal inhibitory concentration (IC50) of 0.055 µM. Besides, the inhibition in data set [3] was 81%.

For `O=C1c2ccccc2C(Cc2ccnc(F)c2)(Cc2ccnc(F)c2)c2ccccc21`, the values for the CC50 with HepG2 and in the data set on HEK293 were 132 µM and 77 µM, respectively. The Ki in data set [6] was 1.1 to 3.1 µM. The Stability in data set [7] (buffer, 24 h, 300 µM) turned out to be 83%; in data set [11], 97%. Besides, the solubility kinetic at 18 h in [5] was found to be 27 µM (≈ 11.1 µg/mL). The Activity in data set [8] and in data set [9] was greater than 30% throughout. Besides, on CYP3A4 [1], the inhibition at 0.1 h, 50 µM turned out to be 82%. This molecule yielded an IC50 in data set [2] of 0.048 µM. In addition, the inhibition in data set [3] turned out to be 31%. This molecule registered an inhibition at 0.1 h, 10 µM on CYP3A4 [10] of 79%.

For the molecule `O=C1c2ccccc2C(Cc2ccnc(C(F)(F)F)c2)(Cc2ccnc(C(F)(F)F)c2)c2ccccc21`, the inhibition at 0.1 h, 50 µM against CYP3A4 [1] was determined as 95%. The values for the IC50 in data set [2] and in data set [4] were 5.6 µM and “Not Active”, respectively. Also, the inhibition in data set [3] worked out at 6%.

In the case of `O=C1c2ccccc2C(Cc2c(F)cncc2F)(Cc2c(F)cncc2F)c2ccccc21`, in data set [7], the remaining at 24 h, 300 µM is greater than 99%. In addition, on CYP3A4 [1], the inhibition at 0.1 h, 50 µM is 97%. The molecule further returned an IC50 in [2] of 0.2 µM. Also, in [3], the inhibition stood at 65%.

In the case of `O=C1c2ccccc2C(Cc2ccnnc2)(Cc2c(F)cncc2F)c2ccccc21`, the CC50 in the data set on HepG2 and in the data set on HEK293 was greater than 150 µM throughout. Further, in data set [7], the remaining at 24 h, 300 µM is greater than 99%. In data set [5] (buffer, 18 h, 3.2 µM), this molecule displayed a Kinetic_solubility of 27 µM. The Activity (in data set [8]; at D(3) dopamine receptor [13]) was greater than 30% in each case. In addition, the Ki on D(3) dopamine receptor [12] was greater than 10 µM. This molecule also came in with an IC50 in data set [2] of 0.16 µM. The inhibition in data set [3] stood at 73%. The inhibition at 0.1 h, 10 µM on CYP3A4 [10] is 90%. Besides, the Stability in [11] is recorded as 84%.

`O=C1c2ccccc2C(Cc2ccnnc2)(Cc2ccnnc2)c2ccccc21` displayed an inhibition at 0.1 h, 50 µM against CYP3A4 [1] of 28%. Further, the IC50 in [2] is 10 µM; in data set [4] it was “Not Active”. In [3], the inhibition worked out at 12%.

The inhibition is the percentage by which the read-out fell short of the control. As a reminder, the IC50 is the concentration needed to halve the response being measured. Lower therefore signals inhibition by little substance. Usually CC50 stands for the concentration giving 50% cytotoxicity. In general, Ki refers to a measure of affinity in units of concentration, obtained from inhibition or displacement. A low value points to higher affinity.
